The source made the active and inactive calls. No cut-off for these calls is given here.
Legend:
DU-145 [1] = assay: Cell cycle arrest in human DU145 cells assessed as accumulation at sub-G1 phase at 1 uM after 48 hrs by FACS analysis (reference value: 7.71%); format: functional
DU-145 [2] = assay: Cell cycle arrest in human DU145 cells assessed as accumulation at sub-G1 phase at 2 uM after 48 hrs by FACS analysis (reference value: 7.71%); format: functional
DU-145 [3] = assay: Cell cycle arrest in human DU145 cells assessed as accumulation at G0/G1 phase at 1 uM after 48 hrs by FACS analysis (reference value: 53.60%); format: functional
A549 = assay: Antiproliferative activity against human A549 cells after 48 hrs by MTT assay; format: functional, cell-based; settings: A549, 48 h
DU-145 [4] = assay: Antiproliferative activity against human DU145 cells after 48 hrs by MTT assay; format: functional, cell-based; settings: DU-145, 48 h
HeLa = assay: Antiproliferative activity against human HeLa cells after 48 hrs by MTT assay; format: functional, cell-based
MCF7 = assay: Antiproliferative activity against human MCF7 cells after 48 hrs by MTT assay; format: functional, cell-based; settings: MCF7, 48 h
NIH3T3 = assay: Antiproliferative activity against mouse NIH/3T3 cells after 48 hrs by MTT assay; format: functional, cell-based; settings: NIH3T3, 48 h
[5] = target: T1, Topoisomerase I (Bos taurus) (UniProt Q2HPH0); assay: Inhibition of calf thymus DNA topoisomerase 1 at 20 uM using pBR322 DNA as substrate after 30 mins by agarose gel electrophoresis method
T1 sequence (whole entry): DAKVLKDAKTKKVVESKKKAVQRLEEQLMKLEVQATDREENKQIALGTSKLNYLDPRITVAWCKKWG

DNA [6] = assay: Induction of Escherichia coli pBR322 DNA cleavage at 20 uM incubated in dark condition by agarose gel electrophoresis; format: nucleic-acid assay
Summary of the method: (§1)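 pBR322 plasmid DNA was incubated with 20 µM ligand, either in the dark or under UV-light irradiation for 1 h. Products were separated by gel electrophoresis. Irradiated DNA solution alone served as the control.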

DNA [7] = assay: Induction of Escherichia coli pBR322 DNA cleavage at 20 uM incubated in presence of UV-light for 1 hr by agarose gel electrophoresis; format: nucleic-acid assay; summary of the method: as §1
DU-145 [8] = assay: Cell cycle arrest in human DU145 cells assessed as accumulation at G0/G1 phase at 2 uM after 48 hrs by FACS analysis (reference value: 53.60%); format: functional
DU-145 [9] = assay: Cell cycle arrest in human DU145 cells assessed as accumulation at S phase at 1 uM after 48 hrs by FACS analysis (reference value: 16.22%); format: functional
DU-145 [10] = assay: Cell cycle arrest in human DU145 cells assessed as accumulation at S phase at 2 uM after 48 hrs by FACS analysis (reference value: 16.22%); format: functional
DU-145 [11] = assay: Cell cycle arrest in human DU145 cells assessed as accumulation at G2/M phase at 1 uM after 48 hrs by FACS analysis (reference value: 21.07%); format: functional
DU-145 [12] = assay: Cell cycle arrest in human DU145 cells assessed as accumulation at G2/M phase at 2 uM after 48 hrs by FACS analysis (reference value: 21.07%); format: functional
DU-145 [13] = assay: Induction of apoptosis in human DU145 cells assessed as necrotic cells at 1 uM after 48 hrs by annexin-V/FITC/propidium iodide staining-based FACS analysis (reference value: 0.49%); format: functional
DU-145 [14] = assay: Induction of apoptosis in human DU145 cells assessed as necrotic cells at 2 uM after 48 hrs by annexin-V/FITC/propidium iodide staining-based FACS analysis (reference value: 0.49%); format: functional
DU-145 [15] = assay: Induction of apoptosis in human DU145 cells assessed as late apoptotic cells at 1 uM after 48 hrs by annexin-V/FITC/propidium iodide staining-based FACS analysis (reference value: 4.46%); format: functional
DU-145 [16] = assay: Induction of apoptosis in human DU145 cells assessed as late apoptotic cells at 2 uM after 48 hrs by annexin-V/FITC/propidium iodide staining-based FACS analysis (reference value: 4.46%); format: functional
DU-145 [17] = assay: Induction of apoptosis in human DU145 cells assessed as viable cells at 1 uM after 48 hrs by annexin-V/FITC/propidium iodide staining-based FACS analysis (reference value: 91.44%); format: functional; settings: DU-145, 48 h, read-out: Activity
DU-145 [18] = assay: Induction of apoptosis in human DU145 cells assessed as viable cells at 2 uM after 48 hrs by annexin-V/FITC/propidium iodide staining-based FACS analysis (reference value: 91.44%); format: functional; settings: DU-145, 48 h, read-out: Activity
DU-145 [19] = assay: Induction of apoptosis in human DU145 cells assessed as early apoptotic cells at 1 uM after 48 hrs by annexin-V/FITC/propidium iodide staining-based FACS analysis (reference value: 3.61%); format: functional
DU-145 [20] = assay: Induction of apoptosis in human DU145 cells assessed as early apoptotic cells at 2 uM after 48 hrs by annexin-V/FITC/propidium iodide staining-based FACS analysis (reference value: 3.61%); format: functional
Calf thymus DNA [21] = assay: Binding affinity to calf thymus double stranded DNA assessed as hypochromicity at 10 uM by […] method; format: nucleic-acid assay; settings: Bos taurus
Calf thymus DNA [22] = assay: Binding affinity to calf thymus double stranded DNA at 20 uM by CD spectroscopic method; format: nucleic-acid assay; settings: Bos taurus
Calf thymus DNA [23] = assay: Binding affinity to calf thymus double stranded DNA at 25 uM by UV-vis spectroscopic method; format: nucleic-acid assay; settings: Bos taurus
Calf thymus DNA [24] = assay: Binding affinity to calf thymus double stranded DNA at 10 uM by spectrofluorimetric method; format: nucleic-acid assay; settings: Bos taurus
Calf thymus DNA [25] = assay: Binding affinity to calf thymus double stranded DNA at 15 uM by ostwald viscometer; format: nucleic-acid assay; settings: Bos taurus

Cc1ccc(-c2nc(C(c3c[nH]c4ccc(Br)cc34)c3c[nH]c4ccc(Br)cc34)cc3c2[nH]c2ccccc23)cc1
Activity (DU-145 [1]): 5.57% | Activity (DU-145 [2]): 6.05% | Activity (DU-145 [3]): 54.58% | IC50 (A549): 2.51 µM | IC50 (DU-145 [4]): 1.86 µM | IC50 (HeLa): 2.54 µM | IC50 (MCF7): 5.85 µM | IC50 (NIH3T3): 125 µM | inhibition [5]: Active | Activity (DNA [6]): Not Active | Activity (DNA [7]): Active | Activity (DU-145 [8]): 15.92% | Activity (DU-145 [9]): 16.37% | Activity (DU-145 [10]): 19.52% | Activity (DU-145 [11]): 22.04% | Activity (DU-145 [12]): 57.12% | Activity (DU-145 [13]): 0.12% | Activity (DU-145 [14]): 0.47% | Activity (DU-145 [15]): 6.43% | Activity (DU-145 [16]): 3.12% | viability at 1 µM (DU-145 [17]): 87% | viability at 2 µM (DU-145 [18]): 63.6% | Activity (DU-145 [19]): 6.43% | Activity (DU-145 [20]): 32.76% | Activity (Calf thymus DNA [21]): 10 to 12% | Activity (Calf thymus DNA [22]): Active | Activity (Calf thymus DNA [23]): Active | Activity (Calf thymus DNA [24]): Active | Activity (Calf thymus DNA [25]): Active

Fc1ccc(-c2nc(C(c3c[nH]c4ccccc34)c3c[nH]c4ccccc34)cc3c2[nH]c2ccccc23)cc1
Activity (DU-145 [1]): 6.91% | Activity (DU-145 [2]): 4.93% | Activity (DU-145 [3]): 15.15% | IC50 (A549): 2.04 µM | IC50 (DU-145 [4]): 1.8 µM | IC50 (HeLa): 3.25 µM | IC50 (MCF7): 8.5 µM | IC50 (NIH3T3): 140 µM | inhibition [5]: Active | Activity (DNA [6]): Not Active | Activity (DNA [7]): Active | Activity (DU-145 [8]): 13.58% | Activity (DU-145 [9]): 19.16% | Activity (DU-145 [10]): 17.41% | Activity (DU-145 [11]): 57.46% | Activity (DU-145 [12]): 62.86% | Activity (DU-145 [13]): 0.23% | Activity (DU-145 [14]): 1.14% | Activity (DU-145 [15]): 6.55% | Activity (DU-145 [16]): 5.06% | viability at 1 µM (DU-145 [17]): 84.7% | viability at 2 µM (DU-145 [18]): 55.5% | Activity (DU-145 [19]): 8.49% | Activity (DU-145 [20]): 38.28% | Activity (Calf thymus DNA [21]): 10 to 12% | Activity (Calf thymus DNA [22]): Active | Activity (Calf thymus DNA [23]): Active | Activity (Calf thymus DNA [24]): Active | Activity (Calf thymus DNA [25]): Active
